HSF-1 act: increases HSF-1 driven luciferase reporter signal; NIH3T3-HGL HSF-1 luciferase reporter, MG132, 8 h; 100% = twice DMSO control signal; activation, % at 9 µM; 300,000 tested, 1.7% active; AID 504408;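 active = mean replicate activation of at least 50% with a set share of replicates each reaching 50%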;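 note: 0% = median of the neutral control wells and 100% = twice that signal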
MITF act: MITF TRPM1 promoter activation in melanoma cells. activation, % at 12.5 µM. 300,000 tested, 0.75% active. AID 588334. SK-MEL-5 TRPM1-promoter luciferase, 24 h; % of positive control, neutral wells = 0;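 active = mean activation of at least 80% with every replicate also reaching 80%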;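 note: 0% = neutral control wells and 100% = parthenolide positive control wells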
SR-BI DiI-HDL act: SR-BI HDL lipid transfer activation. CHO ldlA[mSR-BI] cells, DiI-HDL uptake fluorescence, 3 h; 100 = double the neutral-control signal. 320,000 tested, 0.096% active. activation, % at 12.5 µM;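 active = mean replicate activation of at least 60% and every replicate at or above 60%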;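 note: 0% = median plate neutral-control signal and 100% = twice that signal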
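Material: SR-BI-overexpressing, LDLR-lacking CHO cells; schedule: compound exposure 3 h, 37 °C; reagent: DiI-labelled HDL at 10 µg/mL final; technique: bottom-read fluorescence, 550/595 nm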
SR-BI DiI inh: blocks mouse SR-BI lipid uptake from DiI-HDL; Q61009; ldlA[mSR-BI] CHO cells, DiI-HDL uptake fluorescence, 3 h; inhibition, % at 12.5 µM; 320,000 tested, 0.96% active; AID 488896;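 active = mean replicate inhibition of at least 70% and a set share of replicates each scoring 70 or more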;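 note: 0% = median of neutral control wells and 100% = median of positive control wells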
Target sequence (Q61009 whole entry, looked up): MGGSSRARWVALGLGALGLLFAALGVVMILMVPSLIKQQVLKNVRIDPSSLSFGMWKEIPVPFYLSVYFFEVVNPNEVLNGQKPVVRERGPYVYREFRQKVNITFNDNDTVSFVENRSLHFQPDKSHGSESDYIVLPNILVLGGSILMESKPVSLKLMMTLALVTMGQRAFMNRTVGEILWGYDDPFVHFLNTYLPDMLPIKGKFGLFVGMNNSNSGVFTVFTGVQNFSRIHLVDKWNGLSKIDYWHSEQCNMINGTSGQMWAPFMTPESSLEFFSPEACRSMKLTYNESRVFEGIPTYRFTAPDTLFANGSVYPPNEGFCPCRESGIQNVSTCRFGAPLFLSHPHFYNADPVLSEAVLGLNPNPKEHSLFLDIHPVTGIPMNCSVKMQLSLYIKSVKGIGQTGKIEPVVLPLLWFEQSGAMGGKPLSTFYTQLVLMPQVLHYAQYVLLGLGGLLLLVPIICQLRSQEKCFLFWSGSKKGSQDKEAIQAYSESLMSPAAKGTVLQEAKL
Wnt bcat act: activators of Wnt/beta-catenin signaling; Wnt/beta-catenin reporter cell assay, activator, plate reader; activation, % at 9.35 µM; 300,000 tested, 1.2% active; in the data active = activation above about 30%, passing the limit was not always enough;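 note: 0% = neutral control wells and 100% = positive control wells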
The depositor's hits bear a star; u = inconclusive; x = no result given. The list is not random: actives were taken first. Their share in the collection is about 3.6%.

SMILES | HSF-1 act | MITF act | SR-BI DiI-HDL act | SR-BI DiI inh | Wnt bcat act
CCNC(=O)C1(C)CCN(C(=O)c2ccc3c(c2)OCO3)C1 (configuration not stated) | x | x | x | x | -1
Cc1nc(-c2ccc(C(=O)Nc3ccc(F)cc3)cc2)cs1 | 67* | 10 | -10 | 10 | 43*
Nn1c(SCc2ccc([N+](=O)[O-])cc2)nc2ccccc2c1=O | 55* | 22 | -17 | 17 | 2
Cc1nn(-c2ccccc2)c(Cl)c1/C=N/Nc1nc2ccccc2n1C | 63* | 53 | -60 | 60 | u
NC(=S)N/N=C1/CCSc2ccc3ccccc3c21 | 0 | -4 | -79 | 79* | -1
Cc1ccc(S(=O)(=O)N2C[C@H]3C(=O)C[C@@H](c4ccccc4C)N(S(=O)(=O)c4ccc(C)cc4)[C@H]3C[C@H]2c2ccccc2)cc1 | x | x | x | x | -2
COc1ccc(OC)c(C(C[N+](=O)[O-])c2c(C)cc3ccccn23)c1 (configuration not stated) | 112* | -23 | -10 | 10 | -3
COc1cccc(S(=O)(=O)N(C)C[C@@H]2Oc3cc(C#CCN(C)C)ccc3S(=O)(=O)N([C@H](C)CO)C[C@@H]2C)c1 | x | x | x | x | -1
CCC(c1nnnn1-c1ccc2c(c1)OCCO2)N1CCN(C(C)=O)CC1 (configuration not stated) | x | x | x | x | -2
Oc1ccc(-c2csc(Nc3ncccn3)n2)cc1 | 60* | 95* | -11 | 11 | -2
O=C(O)c1cc([N+](=O)[O-])c(NCCC2=CCCCC2)c([N+](=O)[O-])c1 | 59* | -4 | 2 | -2 | -3
O=C1c2ccccc2C(c2nnnn2Cc2ccccc2)N1Cc1ccc2c(c1)OCO2 (configuration not stated) | x | x | x | x | -1
Cc1ccc(S(=O)(=O)Nc2cc3c4c(c2)CCN4C(=O)CC3)cc1 | 58* | 7 | -6 | 6 | 0
Cc1cccc(/C(N)=N/OC(=O)c2cccnc2)c1 | 38 | 49 | 18 | -18 | 33*
CCOC(=O)CN1C(=O)[C@]2(OCCC=C[C@H]2C)c2ccccc21 | x | x | x | x | 3
CC(O)(c1cccnc1)c1nc(-c2ccc(F)c(Cl)c2)cs1 (configuration not stated) | x | x | x | x | -2
CN(Cc1ccccc1)C(=O)c1cccc(NC(=O)Cc2ccc(NC(=O)C3CCCN(C(=O)C4CCCCC4)C3)cc2)c1 (configuration not stated) | x | 2 | -75 | 75* | -3
CCN(C(=O)COC(=O)C1CCC(C(C)(C)C)CC1)c1c(N)n(Cc2ccccc2)c(=O)[nH]c1=O (configuration not stated) | x | -26 | -34 | 34 | -14
COC(=O)c1cccc(CC2(C)C(=O)Nc3cc(-c4ccccc4Cl)ccc32)c1 (configuration not stated) | x | x | x | x | 0
O=C(Cc1ccc(NC(=O)C2CCCN(C(=O)CCc3ccccc3)C2)cc1)Nc1cccc(C(=O)N2CCCC2)c1 (configuration not stated) | x | -36 | -63 | 63 | 1
COc1ccccc1NC(=O)NC(=O)c1ccccc1 | u | x | -37 | 37 | 47*
Cc1ccc(S(=O)(=O)NN2C(=O)c3ccccc3NC2c2ccccc2)cc1 (configuration not stated) | -4 | -6 | 11 | -11 | -1
COc1cccc(-c2nc(CS(=O)(=O)CC(=O)NCCC(C)C)c(C)o2)c1 | 18 | -7 | -14 | 14 | 38*
CN(C)S(=O)(=O)c1ccc(C(=O)OCCc2ccccc2)cc1 | 34 | 21 | x | x | 0
c1ccc2c(CSc3nnc(-c4ccncc4)o3)cccc2c1 | 59* | 8 | -16 | 16 | 0
SMILES | HSF-1 act | MITF act | SR-BI DiI-HDL act | SR-BI DiI inh | Wnt bcat act
Clc1ccccc1CSc1nnc(-c2ccncc2)o1 | u | x | -14 | 14 | x
CCOC(=O)[C@]12CCC=C1N(CCC1=CCCCC1)C(=O)[C@H](CC(=O)N1CCCC1)C2 | x | x | x | x | 0
CN(C)c1cccc(F)c1C(=O)NC(=O)Nc1ccc(Cl)cc1 | x | x | -12 | 12 | -11
CS/C(Nc1cc(Cl)ccc1Cl)=C(/C#N)C(=O)c1ccco1 | 54* | x | -11 | 11 | 37*
CCOC(=O)c1ccc(N=c2sc(C(=O)OC)cc(=O)n2Cc2ccco2)cc1 | 107* | -24 | 10 | -10 | 2
C/C(=N\NC(=O)c1nnn(-c2nonc2N)c1-c1ccccc1)c1cccnc1 | x | 8 | -8 | 8 | 0
CCCCN1CC(N2CCCC2)CS1(=O)=O (configuration not stated) | x | x | x | x | 0

High-throughput results: PubChem BioAssay, Broad Institute
